According to ChEMBL document CHEMBL1143719, “Design, synthesis, and anticonvulsant activity of some sulfamides” (Bioorg Med Chem, 2007):
Calls of active or inactive are those of the source. No cut-off for these calls is given here.

Experiments:
[1] = species: Mus musculus; assay: Protective index, ratio of TD50 against Albino mouse to ED50 for Albino mouse; format: functional
[2] = system: Mus musculus; assay: Anticonvulsant activity in Albino mouse at 100 mg/kg, ip after 0.5 hrs by MES assay; format: functional, organism-based; set-up: dose 100 mg/kg
Method in brief: (§1)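 Mice given compound ip at 30, 100 and 300 mg/kg in 30% polyethylene glycol 400 and 10% water, 0.01 mL/g body weight. Three animals per dose. Maximal electroshock (MES) or pentylenetetrazol (PTZ) seizure tests were run 0.5 and 4 h after dosing, and animals protected were counted.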

[3] = system: Mus musculus; assay: Anticonvulsant activity in Albino mouse at 300 mg/kg, ip after 0.5 hrs by MES assay; format: functional, organism-based; set-up: dose 300 mg/kg; method in brief: as §1
[4] = system: Mus musculus; assay: Anticonvulsant activity in Albino mouse at 300 mg/kg, ip after 4 hrs by MES assay; format: functional, organism-based; set-up: dose 300 mg/kg; method in brief: as §1
[5] = system: Mus musculus; assay: Neurotoxicity in Albino mouse at 30 mg/kg, ip after 0.5 hrs by RotoRod test; format: toxicity, organism-based; set-up: dose 30 mg/kg, route intraperitoneal; details: in vivo
Method in brief: (§2)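 RotoRod neurotoxicity screen in mice dosed ip at 30, 100 and 300 mg/kg, in vehicle of 30% PEG 400 and 10% water (0.01 mL/g). Three animals per dose, tested 0.5 and 4 h after administration. Affected animals were scored per group.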

[6] = system: Mus musculus; assay: Neurotoxicity in Albino mouse at 100 mg/kg, ip after 0.5 hrs by RotoRod test; format: toxicity, organism-based; set-up: dose 100 mg/kg, route intraperitoneal; details: in vivo; method in brief: as §2
[7] = system: Mus musculus; assay: Neurotoxicity in Albino mouse at 300 mg/kg, ip after 0.5 hrs by RotoRod test; format: toxicity, organism-based; set-up: dose 300 mg/kg, route intraperitoneal; details: in vivo; method in brief: as §2
[8] = system: Mus musculus; assay: Neurotoxicity in Albino mouse at 30 mg/kg, ip after 4 hrs by RotoRod test; format: toxicity, organism-based; set-up: dose 30 mg/kg, route intraperitoneal; details: in vivo; method in brief: as §2
[9] = system: Mus musculus; assay: Neurotoxicity in Albino mouse at 100 mg/kg, ip after 4 hrs by RotoRod test; format: toxicity, organism-based; set-up: dose 100 mg/kg, route intraperitoneal; details: in vivo; method in brief: as §2
[10] = system: Mus musculus; assay: Neurotoxicity in Albino mouse at 300 mg/kg, ip after 4 hrs by RotoRod test; format: toxicity, organism-based; set-up: dose 300 mg/kg, route intraperitoneal; details: in vivo; method in brief: as §2
[11] = system: Mus musculus; assay: Anticonvulsant activity in Albino mouse at 30 mg/kg, ip after 0.5 hrs by PTZ assay; format: functional, organism-based; set-up: dose 30 mg/kg; method in brief: as §1
[12] = system: Mus musculus; assay: Anticonvulsant activity in Albino mouse at 100 mg/kg, ip after 0.5 hrs by PTZ assay; format: functional, organism-based; set-up: dose 100 mg/kg; method in brief: as §1
[13] = system: Mus musculus; assay: Anticonvulsant activity in Albino mouse at 300 mg/kg, ip after 0.5 hrs by PTZ assay; format: functional, organism-based; set-up: dose 300 mg/kg; method in brief: as §1
[14] = system: Mus musculus; assay: Anticonvulsant activity in Albino mouse at 30 mg/kg, ip after 4 hrs by PTZ assay; format: functional, organism-based; set-up: dose 30 mg/kg; method in brief: as §1
[15] = system: Mus musculus; assay: Anticonvulsant activity in Albino mouse at 100 mg/kg, ip after 4 hrs by PTZ assay; format: functional, organism-based; set-up: dose 100 mg/kg; method in brief: as §1
[16] = system: Mus musculus; assay: Anticonvulsant activity in Albino mouse at 300 mg/kg, ip after 4 hrs by PTZ assay; format: functional, organism-based; set-up: dose 300 mg/kg; method in brief: as §1
[17] = system: Mus musculus; assay: Anticonvulsant activity assessed as time of peak effect in intraperitoneally dosed Albino mouse by MES assay; format: functional
Method in brief: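 Phase II quantification in albino mice (ip; 30% PEG 400 and 10% water vehicle). Time of peak effect was determined first. Groups of six mice then received different doses at that time. MES ED50 is the dose protecting 50% of animals, in µmol/kg.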

[18] = system: Mus musculus; assay: Anticonvulsant activity in intraperitoneally dosed Albino mouse by MES assay; format: functional; details: ip
[19] = (§3) Neurotoxicity in intraperitoneally dosed Albino mouse by RotoRod test; format: toxicity, organism-based; details: Albino, in vivo, ip
Method in brief: (§4)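 Median neurotoxic dose in albino mice given compound ip in 30% PEG 400 and 10% water, at the time of peak effect. Six animals per dose were tested on RotoRod and the percentage showing minimal neurotoxicity was recorded. Where TD50 could not be completed, the highest dose tested is reported.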

[20] = system: Mus musculus; assay: Neurotoxic time of peak effect in intraperitoneally dosed Albino mouse by RotoRod test; format: ADME, organism-based; details: in vivo, ip; method in brief: as §4
[21] = system: Mus musculus; assay: Anticonvulsant activity in intraperitoneally dosed Albino mouse at 1613 umol/kg by PTZ assay; format: functional, organism-based
Method in brief: (§5)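 Phase II PTZ test in albino mice dosed ip (30% PEG 400 and 10% water), at the predetermined time of peak effect, in groups of six animals.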

[22] = system: Mus musculus; assay: Anticonvulsant activity in Albino mouse at 30 mg/kg, ip after 0.5 hrs by MES assay; format: functional, organism-based; set-up: dose 30 mg/kg; method in brief: as §1
[23] = system: Mus musculus; assay: Anticonvulsant activity in Albino mouse at 30 mg/kg, ip after 4 hrs by MES assay; format: functional, organism-based; set-up: dose 30 mg/kg; method in brief: as §1
[24] = system: Mus musculus; assay: Anticonvulsant activity in Albino mouse at 100 mg/kg, ip after 4 hrs by MES assay; format: functional, organism-based; set-up: dose 100 mg/kg; method in brief: as §1
[25] = system: Mus musculus; assay: as §3; format: toxicity, organism-based; details: in vivo, ip; method in brief: as §4
[26] = system: Mus musculus; assay: Neurotoxicity in intraperitoneally dosed Albino mouse at 362 umol/kg by RotoRod test; format: toxicity, organism-based; details: in vivo, ip; method in brief: as §4
[27] = system: Mus musculus; assay: Anticonvulsant activity in intraperitoneally dosed Albino mouse at 362 umol/kg by PTZ assay; format: functional, organism-based; method in brief: as §5
[28] = system: Mus musculus; assay: Neurotoxicity in intraperitoneally dosed Albino mouse at 481 umol/kg by RotoRod test; format: toxicity, organism-based; details: in vivo, ip; method in brief: as §4
[29] = system: Mus musculus; assay: Anticonvulsant activity in intraperitoneally dosed Albino mouse at 481 umol/kg by PTZ assay; format: functional, organism-based; method in brief: as §5
[30] = system: Mus musculus; assay: Neurotoxicity in intraperitoneally dosed Albino mouse at 385 umol/kg by RotoRod test; format: toxicity, organism-based; details: in vivo, ip; method in brief: as §4
[31] = system: Mus musculus; assay: Anticonvulsant activity in intraperitoneally dosed Albino mouse at 385 umol/kg by PTZ assay; format: functional, organism-based; method in brief: as §5

Row | Compound | PI [1] | Activity [2] | Activity [3] | Activity [4] | Activity [5] | Activity [6] | Activity [7] | Activity [8] | Activity [9] | Activity [10] | Activity [11] | Activity [12] | Activity [13] | Activity [14] | Activity [15] | Activity [16] | Activity [17] [h] | TD50 [19] [µmol/kg] | Activity [23] | Activity [24] | further results
1 | NS(=O)(=O)NCc1ccccc1 | 5.9 | Active | Active | Active | Non-toxic | Non-toxic | Non-toxic | Non-toxic | Non-toxic | Non-toxic | inactive | inactive | inactive | inactive | inactive | inactive | 0.5 | 1420 | – | – | ED50 [18]: 239 µmol/kg; Activity [20]: 0.5 h; Activity [21]: inactive
2 | O=S(=O)(NC1CC1)NC1CC1 | – | inactive | inactive | inactive | Non-toxic | Non-toxic | Non-toxic | Non-toxic | Non-toxic | Non-toxic | inactive | inactive | inactive | inactive | inactive | inactive | – | – | inactive | inactive | Activity [22]: inactive
3 | CC(C)(C)OC(=O)NS(=O)(=O)NCc1ccccc1 | – | inactive | inactive | inactive | Non-toxic | Non-toxic | Non-toxic | Non-toxic | Non-toxic | Non-toxic | inactive | inactive | inactive | inactive | inactive | inactive | – | – | inactive | inactive | Activity [22]: inactive
4 | O=S(=O)(NCc1ccccc1)NCc1ccccc1 [BENZYL(BENZYLSULFAMOYL)AMINE] | >1.5 | Active | – | – | Non-toxic | Non-toxic | – | Non-toxic | Non-toxic | – | inactive | inactive | – | inactive | inactive | – | 2 | > 362 | inactive | inactive | Activity [25]: 0%; Activity [26]: 0%; Activity [27]: inactive
5 | CCCCNS(=O)(=O)NCCCC [BUTYL(BUTYLSULFAMOYL)AMINE] | >1.6 | – | – | – | Non-toxic | Non-toxic | – | Non-toxic | Non-toxic | – | inactive | inactive | – | inactive | inactive | – | 2 | > 481 | inactive | inactive | Activity [25]: 0%; Activity [28]: 0%; Activity [29]: inactive
6 | O=S(=O)(NC1CCCCC1)NC1CCCCC1 | >2.5 | – | – | – | Non-toxic | Non-toxic | – | Non-toxic | Non-toxic | – | inactive | inactive | – | inactive | inactive | – | 0.5 | > 385 | inactive | inactive | Activity [25]: 0%; Activity [30]: 0%; Activity [31]: inactive
